ChEMBL document CHEMBL2396535, “Synthesis and biological evaluation of 18F-labled 2-phenylindole derivatives as PET imaging probes for β-amyloid plaques” (Bioorg Med Chem, 2013)

Columns and labels:
[1] = Ratio of drug level in brain to blood in ICR mouse after 2 mins; type: ADME, tissue-based; conditions: brain and blood, read-out: BBR
Procedure, shortened: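 Male ICR mice (5 weeks) received the ¹⁸F tracer (740–1110 kBq/mL) in saline with 10% EtOH by tail-vein injection. Five mice per time point were sacrificed at 2, 10, 30 and 60 min. Organs were removed, weighed and gamma-counted, and expressed as %ID/g. The ratio is brain %ID/g over blood %ID/g at 2 min.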

[2] = test system: Brain; test: Ratio of drug level in brain after 2 mins to drug level in brain after 60 mins in ICR mouse; type: ADME, tissue-based; conditions: in vivo
Procedure, shortened: (§1)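 Male normal ICR mice (5 weeks old), n = 5 per time point, received a tail-vein injection of [18F] tracer (740–1110 kBq/mL) in saline containing 10% EtOH. Mice were sacrificed at 2, 10, 30 and 60 min. Organs were removed, weighed and gamma-counted, and data were expressed as %ID/g.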

[3] = target: Amyloid-beta precursor protein (Homo sapiens, UniProt P05067); test: Displacement of [125I]IMPY from amyloid beta (1 to 42) (unknown origin) after 3 hrs by gamma counting analysis
Amyloid-beta precursor protein, sequence (P05067 whole entry): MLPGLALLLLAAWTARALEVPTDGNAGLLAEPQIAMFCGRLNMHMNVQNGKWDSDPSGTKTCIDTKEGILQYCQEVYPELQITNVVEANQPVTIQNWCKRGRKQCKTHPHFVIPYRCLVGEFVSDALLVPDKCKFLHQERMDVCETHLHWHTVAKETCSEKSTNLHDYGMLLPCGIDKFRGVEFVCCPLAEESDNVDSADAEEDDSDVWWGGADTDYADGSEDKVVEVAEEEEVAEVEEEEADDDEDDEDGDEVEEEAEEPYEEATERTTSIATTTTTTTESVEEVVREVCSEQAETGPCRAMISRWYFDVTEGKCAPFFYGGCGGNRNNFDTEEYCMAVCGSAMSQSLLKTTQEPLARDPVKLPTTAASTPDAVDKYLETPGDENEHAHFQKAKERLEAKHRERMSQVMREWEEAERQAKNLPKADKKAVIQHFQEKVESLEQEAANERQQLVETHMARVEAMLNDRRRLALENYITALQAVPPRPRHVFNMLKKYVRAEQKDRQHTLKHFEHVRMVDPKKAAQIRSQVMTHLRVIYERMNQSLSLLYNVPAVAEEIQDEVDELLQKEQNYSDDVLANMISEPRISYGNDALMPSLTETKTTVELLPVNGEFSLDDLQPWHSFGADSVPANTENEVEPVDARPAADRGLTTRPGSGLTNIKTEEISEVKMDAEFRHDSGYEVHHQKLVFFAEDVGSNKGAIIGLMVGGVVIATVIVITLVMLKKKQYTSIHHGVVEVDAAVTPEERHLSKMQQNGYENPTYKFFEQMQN
Procedure, shortened: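 Test compound ranged over 10^-4 to 10^-8.5 in ethanol, in 0.05% BSA, 1 mL total. Incubation was 3 h at room temperature, then GF/B filtration and gamma counting. IC50 came from three independent experiments, and Ki was derived by Cheng–Prusoff.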

[4] = test system: Intestine; test: Biodistribution in ICR mouse intestine assessed per organ at 740 to 1110 kBq/mL, iv measured 60 mins post-injection by gamma counting analysis; type: ADME, organism-based; conditions: in vivo, 1 h; procedure, shortened: as §1
[5] = test system: Intestine; test: Biodistribution in ICR mouse intestine assessed per organ at 740 to 1110 kBq/mL, iv measured 30 mins post-injection by gamma counting analysis; type: ADME, organism-based; conditions: in vivo, 0.5 h; procedure, shortened: as §1
[6] = test system: Intestine; test: Biodistribution in ICR mouse intestine assessed per organ at 740 to 1110 kBq/mL, iv measured 10 mins post-injection by gamma counting analysis; type: ADME, organism-based; conditions: in vivo; procedure, shortened: as §1
[7] = test system: Intestine; test: Biodistribution in ICR mouse intestine assessed per organ at 740 to 1110 kBq/mL, iv measured 2 mins post-injection by gamma counting analysis; type: ADME, organism-based; conditions: in vivo; procedure, shortened: as §1
[8] = test system: Stomach; test: Biodistribution in ICR mouse stomach assessed per organ at 740 to 1110 kBq/mL, iv measured 60 mins post-injection by gamma counting analysis; type: ADME, organism-based; conditions: in vivo, 1 h; procedure, shortened: as §1
[9] = test system: Stomach; test: Biodistribution in ICR mouse stomach assessed per organ at 740 to 1110 kBq/mL, iv measured 30 mins post-injection by gamma counting analysis; type: ADME, organism-based; conditions: in vivo, 0.5 h; procedure, shortened: as §1
[10] = test system: Stomach; test: Biodistribution in ICR mouse stomach assessed per organ at 740 to 1110 kBq/mL, iv measured 10 mins post-injection by gamma counting analysis; type: ADME, organism-based; conditions: in vivo; procedure, shortened: as §1
[11] = test system: Stomach; test: Biodistribution in ICR mouse stomach assessed per organ at 740 to 1110 kBq/mL, iv measured 2 mins post-injection by gamma counting analysis; type: ADME, organism-based; conditions: in vivo; procedure, shortened: as §1
[12] = test system: Bone; test: Biodistribution in ICR mouse bone assessed per gram of tissue at 740 to 1110 kBq/mL, iv measured 60 mins post-injection by gamma counting analysis; type: ADME, organism-based, Bone element; conditions: in vivo, 1 h; procedure, shortened: as §1
[13] = test system: Bone; test: Biodistribution in ICR mouse bone assessed per gram of tissue at 740 to 1110 kBq/mL, iv measured 30 mins post-injection by gamma counting analysis; type: ADME, organism-based, Bone element; conditions: in vivo, 0.5 h; procedure, shortened: as §1
[14] = test system: Bone; test: Biodistribution in ICR mouse bone assessed per gram of tissue at 740 to 1110 kBq/mL, iv measured 10 mins post-injection by gamma counting analysis; type: ADME, organism-based, Bone element; conditions: in vivo; procedure, shortened: as §1
[15] = test system: Bone; test: Biodistribution in ICR mouse bone assessed per gram of tissue at 740 to 1110 kBq/mL, iv measured 2 mins post-injection by gamma counting analysis; type: ADME, organism-based, Bone element; conditions: in vivo; procedure, shortened: as §1
[16] = test system: Kidney; test: Biodistribution in ICR mouse kidney assessed per gram of tissue at 740 to 1110 kBq/mL, iv measured 60 mins post-injection by gamma counting analysis; type: ADME, organism-based; conditions: in vivo, 1 h; procedure, shortened: as §1
[17] = test system: Kidney; test: Biodistribution in ICR mouse kidney assessed per gram of tissue at 740 to 1110 kBq/mL, iv measured 30 mins post-injection by gamma counting analysis; type: ADME, organism-based; conditions: in vivo, 0.5 h; procedure, shortened: as §1
[18] = test system: Kidney; test: Biodistribution in ICR mouse kidney assessed per gram of tissue at 740 to 1110 kBq/mL, iv measured 10 mins post-injection by gamma counting analysis; type: ADME, organism-based; conditions: in vivo; procedure, shortened: as §1
[19] = test system: Kidney; test: Biodistribution in ICR mouse kidney assessed per gram of tissue at 740 to 1110 kBq/mL, iv measured 2 mins post-injection by gamma counting analysis; type: ADME, organism-based; conditions: in vivo; procedure, shortened: as §1
[20] = test system: Lung; test: Biodistribution in ICR mouse lung assessed per gram of tissue at 740 to 1110 kBq/mL, iv measured 60 mins post-injection by gamma counting analysis; type: ADME, organism-based; conditions: in vivo, 1 h; procedure, shortened: as §1
[21] = test system: Lung; test: Biodistribution in ICR mouse lung assessed per gram of tissue at 740 to 1110 kBq/mL, iv measured 30 mins post-injection by gamma counting analysis; type: ADME, organism-based; conditions: in vivo, 0.5 h; procedure, shortened: as §1
[22] = test system: Lung; test: Biodistribution in ICR mouse lung assessed per gram of tissue at 740 to 1110 kBq/mL, iv measured 10 mins post-injection by gamma counting analysis; type: ADME, organism-based; conditions: in vivo; procedure, shortened: as §1
[23] = test system: Lung; test: Biodistribution in ICR mouse lung assessed per gram of tissue at 740 to 1110 kBq/mL, iv measured 2 mins post-injection by gamma counting analysis; type: ADME, organism-based; conditions: in vivo; procedure, shortened: as §1
[24] = test system: Spleen; test: Biodistribution in ICR mouse spleen assessed per gram of tissue at 740 to 1110 kBq/mL, iv measured 60 mins post-injection by gamma counting analysis; type: ADME, organism-based; conditions: in vivo, 1 h; procedure, shortened: as §1
[25] = test system: Spleen; test: Biodistribution in ICR mouse spleen assessed per gram of tissue at 740 to 1110 kBq/mL, iv measured 30 mins post-injection by gamma counting analysis; type: ADME, organism-based; conditions: in vivo, 0.5 h; procedure, shortened: as §1
[26] = test system: Spleen; test: Biodistribution in ICR mouse spleen assessed per gram of tissue at 740 to 1110 kBq/mL, iv measured 10 mins post-injection by gamma counting analysis; type: ADME, organism-based; conditions: in vivo; procedure, shortened: as §1
[27] = test system: Spleen; test: Biodistribution in ICR mouse spleen assessed per gram of tissue at 740 to 1110 kBq/mL, iv measured 2 mins post-injection by gamma counting analysis; type: ADME, organism-based; conditions: in vivo; procedure, shortened: as §1
[28] = test system: Liver; test: Biodistribution in ICR mouse liver assessed per gram of tissue at 740 to 1110 kBq/mL, iv measured 60 mins post-injection by gamma counting analysis; type: ADME, organism-based; conditions: in vivo, 1 h; procedure, shortened: as §1
[29] = test system: Liver; test: Biodistribution in ICR mouse liver assessed per gram of tissue at 740 to 1110 kBq/mL, iv measured 30 mins post-injection by gamma counting analysis; type: ADME, organism-based; conditions: in vivo, 0.5 h; procedure, shortened: as §1
[30] = test system: Liver; test: Biodistribution in ICR mouse liver assessed per gram of tissue at 740 to 1110 kBq/mL, iv measured 10 mins post-injection by gamma counting analysis; type: ADME, organism-based; conditions: in vivo; procedure, shortened: as §1
[31] = test system: Liver; test: Biodistribution in ICR mouse liver assessed per gram of tissue at 740 to 1110 kBq/mL, iv measured 2 mins post-injection by gamma counting analysis; type: ADME, organism-based; conditions: in vivo; procedure, shortened: as §1
[32] = test system: Heart; test: Biodistribution in ICR mouse heart assessed per gram of tissue at 740 to 1110 kBq/mL, iv measured 60 mins post-injection by gamma counting analysis; type: ADME, organism-based; conditions: in vivo, 1 h; procedure, shortened: as §1
[33] = test system: Heart; test: Biodistribution in ICR mouse heart assessed per gram of tissue at 740 to 1110 kBq/mL, iv measured 30 mins post-injection by gamma counting analysis; type: ADME, organism-based; conditions: in vivo, 0.5 h; procedure, shortened: as §1
[34] = test system: Heart; test: Biodistribution in ICR mouse heart assessed per gram of tissue at 740 to 1110 kBq/mL, iv measured 10 mins post-injection by gamma counting analysis; type: ADME, organism-based; conditions: in vivo; procedure, shortened: as §1
[35] = test system: Heart; test: Biodistribution in ICR mouse heart assessed per gram of tissue at 740 to 1110 kBq/mL, iv measured 2 mins post-injection by gamma counting analysis; type: ADME, organism-based; conditions: in vivo; procedure, shortened: as §1
[36] = test system: Brain; test: Biodistribution in ICR mouse brain assessed per gram of tissue at 740 to 1110 kBq/mL, iv measured 60 mins post-injection by gamma counting analysis; type: ADME, organism-based; conditions: in vivo, 1 h; procedure, shortened: as §1
[37] = test system: Brain; test: Biodistribution in ICR mouse brain assessed per gram of tissue at 740 to 1110 kBq/mL, iv measured 30 mins post-injection by gamma counting analysis; type: ADME, organism-based; conditions: in vivo, 0.5 h; procedure, shortened: as §1
[38] = test system: Brain; test: Biodistribution in ICR mouse brain assessed per gram of tissue at 740 to 1110 kBq/mL, iv measured 10 mins post-injection by gamma counting analysis; type: ADME, organism-based; conditions: in vivo; procedure, shortened: as §1
[39] = test system: Blood; test: Biodistribution in ICR mouse blood assessed per gram of tissue at 740 to 1110 kBq/mL, iv measured 60 mins post-injection by gamma counting analysis; type: ADME, organism-based; conditions: in vivo, 1 h; procedure, shortened: as §1
[40] = test system: Brain; test: Biodistribution in ICR mouse brain assessed per gram of tissue at 740 to 1110 kBq/mL, iv measured 2 mins post-injection by gamma counting analysis; type: ADME, organism-based; conditions: in vivo; procedure, shortened: as §1
[41] = test system: Blood; test: Biodistribution in ICR mouse blood assessed per gram of tissue at 740 to 1110 kBq/mL, iv measured 30 mins post-injection by gamma counting analysis; type: ADME, organism-based; conditions: in vivo, 0.5 h; procedure, shortened: as §1
[42] = test system: Blood; test: Biodistribution in ICR mouse blood assessed per gram of tissue at 740 to 1110 kBq/mL, iv measured 10 mins post-injection by gamma counting analysis; type: ADME, organism-based; conditions: in vivo; procedure, shortened: as §1
[43] = test system: Blood; test: Biodistribution in ICR mouse blood assessed per gram of tissue at 740 to 1110 kBq/mL, iv measured 2 mins post-injection by gamma counting analysis; type: ADME, organism-based; conditions: in vivo; procedure, shortened: as §1
[44] = Partition coefficient, log D of the compound in n-octanol-PBS […] at pH 7.4; type: physicochemical
Procedure, shortened: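 [18F] tracer (1110 kBq) was added to 3.0 g n-octanol plus 3.0 g PBS (0.05 M, pH 7.4), vortexed 3 min at room temperature, then centrifuged 5 min at 3000 rpm.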

CN(C)c1ccc(-c2cc3cc([125I])ccc3[nH]2)cc1
Kp at 2 min [1]: 0.19
Ratio [2]: 1.68

Cn1c(-c2ccc(NCCF)cc2)cc2ccccc21
Ki [3]: 1.03 µM

CN(CC[18F])c1ccc(-c2cc3ccccc3[nH]2)cc1
Kp at 2 min [1]: 1.72
Ratio [2]: 2.1
Drug uptake [4]: 11.04 %ID
Drug uptake [5]: 9 %ID
Drug uptake [6]: 9.06 %ID
Drug uptake [7]: 6.5 %ID
Drug uptake [8]: 1.09 %ID
Drug uptake [9]: 1.43 %ID
Drug uptake [10]: 1.54 %ID
Drug uptake [11]: 1.38 %ID
Drug uptake [12]: 9.71 %ID
Drug uptake [13]: 5.95 %ID
Drug uptake [14]: 4.13 %ID
Drug uptake [15]: 2.05 %ID
Drug uptake [16]: 3.54 %ID
Drug uptake [17]: 4.17 %ID
Drug uptake [18]: 5.62 %ID
Drug uptake [19]: 9.66 %ID
Drug uptake [20]: 3.57 %ID
Drug uptake [21]: 4.27 %ID
Drug uptake [22]: 5.81 %ID
Drug uptake [23]: 6.57 %ID
Drug uptake [24]: 2.71 %ID
Drug uptake [25]: 3.23 %ID
Drug uptake [26]: 3.97 %ID
Drug uptake [27]: 2.73 %ID
Drug uptake [28]: 4.15 %ID
Drug uptake [29]: 4.86 %ID
Drug uptake [30]: 8.38 %ID
Drug uptake [31]: 10.47 %ID
Drug uptake [32]: 3.81 %ID
Drug uptake [33]: 3.71 %ID
Drug uptake [34]: 4.95 %ID
Drug uptake [35]: 6.76 %ID
Drug uptake [36]: 2.77 %ID
Drug uptake [37]: 3.41 %ID
Drug uptake [38]: 5.07 %ID
Drug uptake [39]: 4.37 %ID
Drug uptake [40]: 5.82 %ID
Drug uptake [41]: 4.21 %ID
Drug uptake [42]: 3.81 %ID
Drug uptake [43]: 3.38 %ID
logD [44]: 3.61

Cn1c(-c2ccc(NCCCF)cc2)cc2ccccc21
Ki [3]: 1.1 µM

CNc1ccc(-c2cc3cc([125I])ccc3[nH]2)cc1
Kp at 2 min [1]: 0.29
Ratio [2]: 1.33
